Assay [1] is described as follows: Displacement of [3H]flumazenil from human recombinant GABAA alpha-2-beta-2-gamma-2S receptor expressed in HEK293 cells. Type of assay: cell-based. The method, boiled down:
(§1)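 HEK 293 membranes expressing human α1β2γ2s, α2β2γ2s or α3β2γ2s receptors, about 25 µg protein per 0.55 ml assay in Tris-citrate (50 mM, pH 7.1). Incubated with 1 nM ³H-flumazenil (final) for 40 min at 0–4 °C, then GF/C filtration and ice-cold washes. Nonspecific binding was set with 1 µM clonazepam. […] Mean ± SD of three determinations.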

Assay [2] is described as follows: Displacement of [3H]flumazenil from human recombinant GABAA alpha-3-beta-2-gamma-2S receptor expressed in HEK293 cells. Type of assay: cell-based. The procedure, abridged: as §1
For assay [3], the species on record is Homo sapiens. The assay can be described thus: Selectivity ratio of Ki for human recombinant GABAA alpha-2-beta-2-gamma-2S receptor to Ki for human recombinant GABAA alpha-1-beta-2-gamma-2S receptor. The method, boiled down:
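Displacement of 1 nM [3H]flumazenil from HEK 293 membranes expressing human α2β2γ2s or α1β2γ2s receptors (about 25 µg protein per 0.55 ml), in 50 mM Tris-citrate pH 7.1, 40 min at 0–4 °C. Filtered on glass fibre. Nonspecific binding with 1 µM clonazepam. IC50 from 4–6 concentrations. […] Ratio is Ki α2/Ki α1.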

The species entered for assay [4] is Homo sapiens. The assay can be described thus: Selectivity ratio of Ki for human recombinant GABAA alpha-3-beta-2-gamma-2S receptor to Ki for human recombinant GABAA alpha-1-beta-2-gamma-2S receptor. The procedure, abridged: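 Ratio of the Ki at human α3β2γ2s to the Ki at human α1β2γ2s, both from ³H-flumazenil (1 nM) displacement in HEK 293 membranes (40 min, 0–4 °C, 1 µM clonazepam nonspecific).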

The nature of assay [5]: Displacement of [3H]flumazenil from GABAA receptor in rat cortical membrane. Type of assay: cell membranes. The procedure, abridged: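 Rat cortex homogenized in Tris-HCl (30 mM, pH 7.4), washed by repeated centrifugation at 27,000g, incubated 30 min at 37 °C, then stored at −20 °C. About 50 µg protein per 0.55 ml assay in Tris-citrate (50 mM, pH 7.1) was incubated with 1 nM ³H-flumazenil for 40 min at 0–4 °C, then filtered on GF/C. Nonspecific binding was set with 1 µM clonazepam.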

The target of assay [6] is T1, GABA-A receptor; alpha-1/beta-2/gamma-2 (Homo sapiens, UniProt P14867+P18507+P47870).
T1 sequence (P14867 whole entry): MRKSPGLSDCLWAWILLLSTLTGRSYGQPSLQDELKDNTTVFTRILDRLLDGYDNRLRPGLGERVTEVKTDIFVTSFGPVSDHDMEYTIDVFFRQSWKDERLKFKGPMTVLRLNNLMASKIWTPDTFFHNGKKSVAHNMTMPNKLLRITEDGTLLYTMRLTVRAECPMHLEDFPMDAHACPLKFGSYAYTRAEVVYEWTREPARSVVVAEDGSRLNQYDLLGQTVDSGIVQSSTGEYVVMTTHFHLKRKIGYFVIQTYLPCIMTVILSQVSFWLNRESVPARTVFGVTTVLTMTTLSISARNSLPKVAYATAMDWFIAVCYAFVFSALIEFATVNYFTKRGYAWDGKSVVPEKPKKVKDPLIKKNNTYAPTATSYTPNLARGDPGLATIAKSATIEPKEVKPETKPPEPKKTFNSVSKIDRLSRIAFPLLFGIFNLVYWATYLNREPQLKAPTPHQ
T1 sequence (P47870 whole entry): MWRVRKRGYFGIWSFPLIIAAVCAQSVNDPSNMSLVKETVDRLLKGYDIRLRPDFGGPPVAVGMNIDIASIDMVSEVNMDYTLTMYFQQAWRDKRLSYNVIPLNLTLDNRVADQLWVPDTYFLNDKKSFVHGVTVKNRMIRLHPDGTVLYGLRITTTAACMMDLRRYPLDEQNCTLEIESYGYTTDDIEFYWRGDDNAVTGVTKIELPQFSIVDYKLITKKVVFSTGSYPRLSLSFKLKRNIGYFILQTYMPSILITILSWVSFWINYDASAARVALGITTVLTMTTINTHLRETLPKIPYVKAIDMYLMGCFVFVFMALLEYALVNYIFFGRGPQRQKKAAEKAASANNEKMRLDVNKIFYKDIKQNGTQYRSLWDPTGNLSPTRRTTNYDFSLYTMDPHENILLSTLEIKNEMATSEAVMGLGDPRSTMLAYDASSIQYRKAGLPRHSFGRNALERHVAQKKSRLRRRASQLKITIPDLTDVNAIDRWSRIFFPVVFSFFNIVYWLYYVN
T1 sequence (P18507 whole entry): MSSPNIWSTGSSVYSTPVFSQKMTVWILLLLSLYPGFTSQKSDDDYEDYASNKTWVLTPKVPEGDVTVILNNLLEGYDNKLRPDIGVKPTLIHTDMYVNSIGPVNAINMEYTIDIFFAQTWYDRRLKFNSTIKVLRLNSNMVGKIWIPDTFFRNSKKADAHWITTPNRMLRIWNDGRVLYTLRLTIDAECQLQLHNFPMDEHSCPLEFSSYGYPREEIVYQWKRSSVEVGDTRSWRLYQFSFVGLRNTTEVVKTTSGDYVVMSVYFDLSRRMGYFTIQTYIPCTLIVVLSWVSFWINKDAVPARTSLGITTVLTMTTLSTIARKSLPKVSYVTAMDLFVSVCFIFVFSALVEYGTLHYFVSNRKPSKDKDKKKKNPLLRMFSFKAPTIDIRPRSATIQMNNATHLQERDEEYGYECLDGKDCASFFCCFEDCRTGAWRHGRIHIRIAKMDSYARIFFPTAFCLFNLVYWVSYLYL
Put plainly: Displacement of [3H]flumazenil from human recombinant GABAA alpha-1-beta-2-gamma-2S receptor expressed in HEK293 cells. Type of assay: cell-based. The procedure, abridged:
as §1
Background: In a radioligand displacement assay an active substance lowers the binding of a labelled ligand.

26 compounds from ChEMBL document CHEMBL1157503, “Affinity of 3-acyl substituted 4-quinolones at the benzodiazepine site of GABA(A) receptors” (Bioorg Med Chem, 2008) can be followed below.

Each structure is given as a SMILES string.

As a reminder, the Ki is the equilibrium dissociation constant of an inhibitor or competing ligand from its target.

In the case of `CCCCC(=O)c1c[nH]c2ccc(CCc3ccccc3)cc2c1=O`, the Ki in assay [1] was found to be 1.7 nM; in assay [2], 1.1 nM; in assay [5], 0.42 nM; in assay [6], 0.53 nM. Further, the Ratio Ki amounted to 3 in the assay listed under Homo sapiens [3] and 2 in the assay filed under Homo sapiens [4].

As for `CCCCC(=O)c1c[nH]c2ccc(Cc3ccncc3)cc2c1=O`, the inhibition constant Ki in assay [1] turned out to be 2.7 nM; in assay [2], 2.1 nM; in assay [5], 0.53 nM; in assay [6], 0.39 nM. In addition, the Ratio Ki in the assay listed under Homo sapiens [3] turned out to be 7; in the assay listed under Homo sapiens [4], 5.

As to `CCCCC(=O)c1c[nH]c2ccc(-c3ccccc3)cc2c1=O`, the inhibition constant (Ki) in assay [5] is 28 nM.

As for `CCCCCCC(=O)c1c[nH]c2ccc(CC)cc2c1=O`, the Ki in assay [5] was found to be 2.1 nM.

For the compound `CCCCC(=O)c1c[nH]c2ccc(CC)cc2c1=O`, the Ki in assay [1] is 1.6 nM; in assay [2], 2.8 nM; in assay [5] it was 0.9 nM; in assay [6] it was 0.38 nM. Also, the Ratio Ki in the assay filed under Homo sapiens [3] came out at 4; in the assay listed under Homo sapiens [4], 7.

For the compound `CCc1ccc2[nH]cc(C(=O)CCC(C)C)c(=O)c2c1`, in assay [5], the inhibitory constant (Ki) stood at 2.5 nM.

For the compound `CCCCC(=O)c1c[nH]c2ccc(Cc3cccnc3)cc2c1=O`, the inhibition constant (Ki) in assay [2] is 2.2 nM; in assay [5], 0.27 nM; in assay [6] it was 0.12 nM. Also, the Ratio Ki in the assay listed under Homo sapiens [4] was determined as 18.

The compound `CCc1ccc2[nH]cc(C(=O)CC3CCCCC3)c(=O)c2c1` returned an inhibition constant (Ki) in assay [5] of 30 nM.

Turning to `O=C(CC1CCCC1)c1c[nH]c2ccc(Cc3cccnc3)cc2c1=O`, the inhibition constant Ki in assay [2] was determined as 23 nM; in assay [5] it was 1.5 nM; in assay [6] it was 0.88 nM. For the same compound, the Ratio Ki in the assay filed under Homo sapiens [4] was found to be 26.

In the case of `CCOC(=O)c1cnc2ccc(CC)cc2c1O`, the inhibitory constant (Ki) is 52 nM in assay [2], 20 nM in assay [5] and 5.9 nM in assay [6]. Also, the Ratio Ki in the assay filed under Homo sapiens [4] was 9.

With `CCCCC(=O)c1c[nH]c2ccc(Cc3ccccn3)cc2c1=O`, the values for the Ki in assay [2], in assay [5] and in assay [6] were 2.2 nM, 0.23 nM and 0.14 nM, respectively. The Ratio Ki in the assay filed under Homo sapiens [4] turned out to be 16.

Turning to `CCCC(=O)c1c[nH]c2ccc(Cc3ccccc3)cc2c1=O`, the Ki was 0.81 nM in assay [1], 1.56 nM in assay [2], 0.22 nM in assay [5] and 0.12 nM in assay [6]. Moreover, the Ratio Ki in the assay listed under Homo sapiens [3] was found to be 7; in the assay listed under Homo sapiens [4], 13.

Turning to `CCc1ccc2[nH]cc(C(=O)CC(C)CC)c(=O)c2c1` (stereo unspecified), the Ki in assay [5] was found to be 18 nM.

In assay [5], `CCCCC(=O)c1c[nH]c2ccc(Br)cc2c1=O` yielded an inhibitory constant (Ki) of 0.54 nM.

With `CCCCCC(=O)c1c[nH]c2ccc(CC)cc2c1=O`, in assay [5], the inhibition constant Ki was found to be 0.98 nM.

Consider `CCCCC(=O)c1c[nH]c2ccc([N+](=O)[O-])cc2c1=O`, for which the affinity in assay [5], expressed as Ki, was 0.87 nM.

For `CCOC(=O)c1cnc2ccc(Cc3ccccc3)cc2c1O`, the Ki in assay [6] worked out at 0.27 nM.

Turning to `CCCCC(=O)c1c[nH]c2ccc(Cc3ccccc3)cc2c1=O`, the Ki in assay [1] is 0.4 nM; in assay [2], 0.61 nM; in assay [5], 0.17 nM; in assay [6], 0.12 nM. Further, the values for the Ratio Ki in the assay filed under Homo sapiens [3] and in the assay listed under Homo sapiens [4] were 3 and 5, respectively.

In the case of `CCc1ccc2[nH]cc(C(=O)Cc3ccccc3)c(=O)c2c1`, in assay [5], the affinity corresponds to a Ki of 69 nM.

As to `CCCCC(=O)c1c[nH]c2ccc(Cc3ccc4ccccc4c3)cc2c1=O`, the inhibition constant (Ki) worked out at 22 nM in assay [1], 8.8 nM in assay [2], 1.3 nM in assay [5] and 2.7 nM in assay [6]. The values for the Ratio Ki in the assay listed under Homo sapiens [3] and in the assay listed under Homo sapiens [4] were 8 and 3, respectively.

In the case of `CCc1ccc2[nH]cc(C(=O)CC3CCCC3)c(=O)c2c1`, the inhibitory constant (Ki) in assay [1] was 31 nM; in assay [2], 74 nM; in assay [5] it was 7.9 nM; in assay [6] it was 5.1 nM. Besides, the Ratio Ki is 6 in the assay listed under Homo sapiens [3] and 15 in the assay filed under Homo sapiens [4].

Regarding `CCOC(=O)c1c[nH]c2ccc(Cc3ccccc3)cc2c1=O`, the inhibitory constant (Ki) in assay [2] was determined as 7.2 nM; in assay [5] it was 1.4 nM. Also, the Ratio Ki in the assay filed under Homo sapiens [4] was 27.

Take `O=C(CC1CCCC1)c1c[nH]c2ccc(Cc3ccccc3)cc2c1=O`: the Ki stood at 13 nM in assay [2], 1 nM in assay [5] and 0.51 nM in assay [6]. Also, the Ratio Ki in the assay filed under Homo sapiens [4] was 25.

Consider `CCc1ccc2[nH]cc(C(=O)CCC(C)(C)C)c(=O)c2c1`, for which the affinity in assay [5] corresponds to a Ki of 19 nM.

Regarding `CCCCC(=O)c1c[nH]c2ccc(CCCc3ccccc3)cc2c1=O`, the Ki is 16 nM in assay [1], 14.3 nM in assay [2], 2.5 nM in assay [5] and 3.2 nM in assay [6]. In addition, the Ratio Ki was 5 in the assay filed under Homo sapiens [3] and 4 in the assay filed under Homo sapiens [4].

Consider `CCCCC(=O)c1c[nH]c2ccccc2c1=O`, for which the figures for the Ki in assay [2], in assay [5] and in assay [6] were 9.2 nM, 2.2 nM and 0.97 nM, respectively. Further, the Ratio Ki in the assay filed under Homo sapiens [4] was determined as 9.
